Where a SMILES comes first, the peptide text is derived from it.
Target: T1, C5a anaphylatoxin chemotactic receptor 1 (Homo sapiens, UniProt P21730)
T1 sequence (P21730 whole entry): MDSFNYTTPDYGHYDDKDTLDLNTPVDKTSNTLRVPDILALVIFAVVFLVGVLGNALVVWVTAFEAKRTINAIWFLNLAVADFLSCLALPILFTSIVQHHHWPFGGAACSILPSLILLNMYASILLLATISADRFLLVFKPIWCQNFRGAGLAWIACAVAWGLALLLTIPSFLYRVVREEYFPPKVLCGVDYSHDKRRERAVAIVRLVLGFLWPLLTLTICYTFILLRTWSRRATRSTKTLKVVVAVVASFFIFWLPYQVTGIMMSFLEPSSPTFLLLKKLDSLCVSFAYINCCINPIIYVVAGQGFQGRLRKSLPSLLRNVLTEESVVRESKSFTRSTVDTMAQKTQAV
Assay: Release of beta-glucuronidase from human polymorphonuclear leukocytes(PMN)
Assay type: functional
Procedure, shortened: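 Human PMNs pretreated with cytochalasin B (5 μg/mL, 10 min, 37 °C). 10^6 cells incubated with stimulant 60 min at 37 °C, then centrifuged. Supernatant reacted with 0.01 M p-nitrophenyl β-D-glucuronide in 0.1 M sodium acetate pH 4 for 18 h, in triplicate. Stopped with 0.4 M glycine pH 10. EC50 from dose-response.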

With H-YSFKDCPLGR-OH as the compound, how does the EC50 read?
The EC50 was > 1000 µM.

Which EC50 does the source give for `CSCC[C@H](NC(=O)[C@H](CC(=O)O)NC(=O)[C@H](CCCCN)NC(=O)[C@H](Cc1ccccc1)NC(=O)[C@H](CO)NC(=O)[C@@H](N)Cc1ccc(O)cc1)C(=O)N1CCC[C@H]1C(=O)N[C@@H](CC(C)C)C(=O)NCC(=O)N[C@@H](CCCNC(=N)N)C(=O)O` here?
The EC50 was 80 µM.

For H-YSFKGLLLGR-OH, which EC50 is on record?
Its EC50 is 27.7 µM.

`CC(C)C[C@H](NC(=O)[C@@H]1CCCN1C(=O)[C@H](C)NC(=O)[C@H](CC(=O)O)NC(=O)[C@H](CCCCN)NC(=O)[C@H](Cc1ccccc1)NC(=O)[C@H](CO)NC(=O)[C@@H](N)Cc1ccc(O)cc1)C(=O)NCC(=O)N[C@@H](CCCNC(=N)N)C(=O)O` was tested. Which EC50 did it give?
The EC50 was 207 µM.

For H-YSFKDMQLGR-OH, which EC50 is on record?
The EC50 was 520 µM.

`CSCC[C@H](NC(=O)[C@H](CC(=O)O)NC(=O)[C@H](CCCCN)NC(=O)[C@H](Cc1ccccc1)NC(=O)[C@H](CO)NC(=O)[C@@H](N)Cc1ccc(O)cc1)C(=O)N[C@@H](CCC(N)=O)C(=O)N[C@@H](CC(C)C)C(=O)N1CCC[C@H]1C(=O)N[C@@H](CCCNC(=N)N)C(=O)O` was tested. Which EC50 did it give?
The EC50 was > 1000 µM.

`CSCC[C@H](NC(=O)[C@H](CC(=O)O)NC(=O)[C@H](CCCCN)NC(=O)[C@H](Cc1ccccc1)NC(=O)[C@H](CO)NC(=O)[C@@H](N)Cc1ccc(O)cc1)C(=O)N1CCC[C@H]1C(=O)N[C@@H](C)C(=O)NCC(=O)N[C@@H](CCCNC(=N)N)C(=O)O` was tested. Which EC50 did it give?
The EC50 was 680 µM.

With H-ISHKDMQLGR-OH as the compound, how does the EC50 read?
Its EC50 is 0.0123 µM.

For H-YSFKGMLLGR-OH, which EC50 is on record?
Its EC50 is 70 µM.

How did the EC50 turn out when H-YSFKDMQPGR-OH was run?
Its EC50 is 42 µM.

`CC(C)C[C@H](NC(=O)[C@@H]1CCCN1C(=O)[C@H](CS)NC(=O)[C@H](CC(=O)O)NC(=O)[C@H](CCCCN)NC(=O)[C@H](Cc1ccccc1)NC(=O)[C@H](CO)NC(=O)[C@@H](N)Cc1ccc(O)cc1)C(=O)N[C@@H](CS)C(=O)N[C@@H](CCCNC(=N)N)C(=O)O` (H-YSFKDCPLCR-OH) was tested. Which EC50 did it give?
Its EC50 is > 1000 µM.

— ChEMBL document CHEMBL1128551, “Decapeptide agonists of human C5a: the relationship between conformation and neutrophil response” (J Med Chem, 1995)
